Screening data from PubChem.
A selection: hits, their analogues and other compounds. The true share with any hit is near 4.3%.
FLuc act counter = affects firefly luciferase, flagging false hits in luciferase stimulation screens | activation factor at 10 µM | 200,000 tested, under 10 active | ATPlite luciferase biochemical, luminescence, 10 min; 0 = ATP-free wells, 1 = DMSO control | P08659 | AID 1027;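 active = luciferase activation factor, scaled between plate controls, of at least 2 with compound at 10 µM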
Target sequence (P08659 whole entry, looked up): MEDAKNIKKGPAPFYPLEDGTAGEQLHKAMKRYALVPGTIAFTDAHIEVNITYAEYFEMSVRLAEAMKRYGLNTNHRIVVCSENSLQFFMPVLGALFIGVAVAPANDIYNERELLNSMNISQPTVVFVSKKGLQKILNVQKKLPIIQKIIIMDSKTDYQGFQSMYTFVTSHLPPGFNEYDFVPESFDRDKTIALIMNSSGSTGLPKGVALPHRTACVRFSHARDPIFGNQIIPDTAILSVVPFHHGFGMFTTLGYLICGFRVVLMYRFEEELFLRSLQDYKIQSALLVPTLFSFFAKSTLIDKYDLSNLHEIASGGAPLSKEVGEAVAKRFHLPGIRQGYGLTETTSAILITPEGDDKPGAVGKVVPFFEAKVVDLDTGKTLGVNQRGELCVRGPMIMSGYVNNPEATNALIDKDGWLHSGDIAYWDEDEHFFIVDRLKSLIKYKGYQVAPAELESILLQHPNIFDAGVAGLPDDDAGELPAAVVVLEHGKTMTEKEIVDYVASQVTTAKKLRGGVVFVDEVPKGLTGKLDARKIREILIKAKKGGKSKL
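Material: Luciferase/luciferin reagent mix | Doses: Test compounds dosed from 2 mM stocks in 100% DMSO | Timing: 10 min incubation after luciferase reagent addition, room temperature | Measured by: Luminescence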
NF-kB expr up = compounds increasing NF-kB expression in human neuronal cells; NF-kB reporter expression; hits give high values; fold change at 12.5 µM; 190,000 compounds, 1.6% hits; in the data active = fold change above about 3.3
STAT1 activator = activators of IFN-gamma induced STAT1 signaling; AID 932; 200,000 compounds, 2.6% hits; activation (% of control), % at 5.5 µM; NIH 3T3 STAT1-luciferase reporter, luminescence; 100% = IFN-gamma alone, no compound;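 active = activation above the screen-wide mean activation plus 3 SD, cut at about 130% in these data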;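 also: raw ratio to IFN-gamma control signal so 100% means no change and 0% no light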
APP 5'UTR act = activates APP 5'UTR luciferase reporter; SH-SY5Y APP 5'UTR luciferase reporter, luminescence; zero percent = DMSO vehicle wells; activation, % at 2 µM; 190,000 compounds, 1% hits;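 active = activation above a set limit, based on mean plus 3 SD of controls, cut at about 140% in these data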
FLuc inhib CS = counter-screen for luciferase assay inhibitors: firefly luciferase inhibition. ATPLite firefly luciferase biochemical luminescence, 10 min. inhibition, % at 10 µM. 200,000 compounds, 1.5% hits. AID 1006;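 active = inhibition above about 50% when tested at 10 µM, limit read from the data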
STAT1 activ conf = STAT1 activation, confirmation assay; shares compounds with STAT1 activator; NIH 3T3 STAT1-luciferase reporter, IFN-gamma potentiation, luminescence; 100% = IFN-gamma EC80 alone, no compound; activation (% of control), % at 5.7 µM; 1,200 compounds, 97% hits; AID 1262;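 active = activation above a set limit carried over from the earlier primary STAT1 screen, cut at about 140% in these data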;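 also: simple ratio to median IFN-gamma plus DMSO wells so 0% means no light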
NFkB act = activates NF-kappaB, counter-screen to STAT1 activators; 1,200 compounds, 43% hits; HEK293T NF-kB luciferase reporter, TNF-alpha stimulated, luminescence; 100% = TNF-alpha with vehicle only; shares compounds with STAT1 activator; activation (% of control), % at 5.7 µM;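 active = activation above the mean of solvent-only control wells plus 3 SD, set per campaign, cut at about 130% in these data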;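 also: TNF-alpha given at a submaximal dose yielding about 80% of full reporter signal; values are well signal over median control so 100% means no change and 0% no light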
STAT3 act 2 = counter-screen for STAT1 activators: human STAT3 activation; shares compounds with STAT1 activator; activation (% of control), % at 5.7 µM; U3A cells STAT3-luciferase reporter, IL-6, luminescence; cells lack STAT1; 100 = IL-6 alone, no compound effect; 1,200 compounds, 46% hits;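 active = activation above the solvent-only control well mean plus 3 SD, set per plate batch, cut at about 110% in these data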;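 also: 0% = no luminescence and 100% = median IL-6 plus DMSO wells; higher means more STAT3 reporter activation so hits are non-selective activators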
* hit, by the source's call; · = no result given.

SMILES	FLuc act counter	NF-kB expr up	STAT1 activator	APP 5'UTR act	FLuc inhib CS	STAT1 activ conf	NFkB act	STAT3 act 2
Nc1c(-c2ccccc2)cnc2cc(-c3ccccc3)nn12	0.1	4.8*	158*	290*	86*	276*	134*	98
CC(CCCC(C)(C)O)NC(=O)c1cc(COc2ccc3ncccc3c2)on1 (stereo unspecified)	1	0.93	71	4	-3	·	·	·
CS(=O)(=O)N1N=C(c2ccc(Br)cc2)CC1c1ccc2c(c1)OCO2 (stereo unspecified)	1	5.5*	155*	111	2	203*	135*	125*
Cc1ccc2nc(-c3ccc(NC(=O)COC(=O)c4ccc([N+](=O)[O-])o4)cc3)sc2c1	0.5	6*	155*	106	47	170*	99	69
COc1ccc2nc3sc(C(=O)NCc4cccs4)c(N)c3cc2c1	1	3.2	183*	140*	-2	222*	136*	104
COc1cc(OC)cc(C(=O)Nc2nc3ccc(S(C)(=O)=O)cc3s2)c1	1	0.78	103	37	0	·	·	·
Cc1nn(C)c(C)c1S(=O)(=O)N1CCC(CO)(CC2CCCCO2)CC1 (stereo unspecified)	1.1	1.1	97	-2	-9	·	·	·
c1ccc(CSCc2cn3ccccc3n2)cc1	1	5.1*	153*	105	3	168*	132	111*
Cc1nnc(SCC(=O)N(Cc2ccccc2)C(C)(C)C)[nH]c1=O	1.1	1	90	6	-6	·	·	·
Cc1ccnc(NC(=O)c2cc([N+](=O)[O-])cc([N+](=O)[O-])c2)c1	1.1	1.2	103	-14	-7	·	·	·
Clc1ccc(OCc2nc(-c3ccncc3)no2)c(Cl)c1	0.9	5.8*	174*	144*	14	230*	142*	116*
c1ccc(-c2nnc(-c3ccccn3)nc2NC2CCCCC2)cc1	1	0.83	103	-77	0	·	·	·
Cc1cc(C)n(-c2ccc(C(=O)Nc3ccccn3)cc2)n1	0.3	4.1*	156*	142*	65*	181*	111	97
O=C(Nc1ccc(S(=O)(=O)Nc2ccccc2)cc1)c1ccc(CN2CCOCC2)cc1	1	0.75	78	8	-3	·	·	·
CN(C)c1ccc(C(=O)NC2(N3CCC3=O)CCCC2)cc1	1	1	95	13	-2	·	·	·
O=C(NC(=S)Nc1cnc2ccccc2c1)c1ccccc1	0.9	4*	155*	122	10	186*	123	132*
CS(=O)(=O)c1cnc2c(-c3ccsc3)cnn2c1N	0.4	2.6	157*	109	62*	171*	121	111*
O=C(Nc1nc2c(s1)CCCC2)c1ccc(Br)o1	0.3	6.2*	165*	163*	68*	217*	122	99
O=C(Nc1ccccc1C(=O)O)c1ccccc1	0.9	1.2	97	13	7	·	·	·
Cc1cc(C(=O)NCC23CC4CC(CC(C4)C2)C3)c(C)o1	1.1	0.98	97	12	-10	·	·	·
CC(C)(C)C(=O)c1cnc(Nc2ccccc2Cl)s1	0.7	5.1*	158*	114	34	204*	133	111*
COc1ccc(CCNC(=O)c2ccc(-c3ccc([N+](=O)[O-])cc3)o2)cc1OC	0.8	0.94	105	3	22	·	·	·
COc1ccccc1/C=C/C(=O)NCCC1=CCCCC1	0.9	0.97	159*	52	8	170*	128	134*
O=S(=O)(Nc1nc2c(s1)CCCC2)c1ccc(Br)cc1	1.1	0.76	102	2	-6	·	·	·
COc1ccc(NC(=O)Nc2ccccc2C(N)=O)cc1OC	0.9	1.6	98	3	15	·	·	·
SMILES	FLuc act counter	NF-kB expr up	STAT1 activator	APP 5'UTR act	FLuc inhib CS	STAT1 activ conf	NFkB act	STAT3 act 2
O=[N+]([O-])c1ccc(/C=N\N2CCN(c3ccc(Cl)cc3)CC2)cc1	1	0.98	94	-9	-2	·	·	·
c1ccc2oc(-c3ccc4nc[nH]c4c3)nc2c1	0.3	5.2*	151*	138*	68*	205*	135*	97
O=C(N/N=C\c1cccc(Cl)c1)c1n[nH]c2c1CCCC2	0.6	1.6	170*	156*	38	212*	117	101
COc1ccc(-c2cc(C(=O)O)c(C)o2)cc1OC	0.9	2.4	152*	99	10	218*	79	112*
O=C(CSc1nnc2ccccn12)c1ccc2c(c1)OCCO2	0.8	3.2	158*	123	20	186*	132	130*
Cc1ccc(NC(=O)Nc2cnc3ccccc3c2)cc1	0.9	3	181*	198*	9	193*	129	111*
Cc1ccc(C2=NN(S(C)(=O)=O)C(c3ccc4c(c3)OCO4)C2)cc1 (stereo unspecified)	0.9	10*	211*	139*	15	256*	141*	140*
CSc1nc(C(=O)N2CCCC(C(=O)c3ccc(Cl)cc3)C2)cs1 (stereo unspecified)	1.1	1	94	9	-6	·	·	·
O=C1Nc2ccccc2Nc2ncccc21	1	1.2	95	1	-2	·	·	·
COC(=O)c1c(NC(=O)CSc2nc3nc(C)cc(C)n3n2)sc(C)c1C	1	1	107	1	-4	·	·	·
O=C(COC(=O)c1ccc(F)cc1F)Nc1ccc2[nH]c(=O)[nH]c2c1	1	1.1	101	-7	-1	·	·	·
COC(=O)c1ccc(/C=C(\C#N)c2ccccn2)cc1	0.3	7*	204*	148*	73*	225*	158*	107
O=C(Cc1cccs1)Nc1cccc(-c2nc3cc4ccccc4cc3[nH]2)c1	0.2	4.8*	197*	195*	75*	270*	158*	106
C/C(=N/NC(=O)c1ccccc1)C(=O)O	1	1.7	132*	1	0	·	·	·
CC(/C=N\NC(=O)c1ccc(C)nc1)=C\c1ccccc1	0.6	1.3	100	-12	42	·	·	·
Cc1ccc(NCCC#N)cc1C	1.1	1.1	102	16	-7	·	·	·
